# Measured values from ChEMBL document CHEMBL4402595, “Discovery of Orally Bioavailable Chromone Derivatives as Potent and Selective BRD4 Inhibitors: Scaffold Hopping, Optimization, and Pharmacological Evaluation” (J Med Chem, 2020).
# Calls of active or inactive are those of the source. The rule behind the calls is not given here.
# Legend:
# [1] = biological target: T1, Bromodomain-containing protein 4 (Homo sapiens, UniProt O60885); assay: Binding affinity to recombinant BRD4 BD2 (unknown origin) incubated for 1 hr by TR-FRET assay
# [2] = Cmax in Sprague-Dawley rat at 10 mg/kg, iv measured after 2 to 26 hrs; assay type: ADME, organism-based; design: dose 10 mg/kg, route intravenous; settings: in vivo
# Mus musculus [3] = assay: (§1) Antiinflammatory activity in C57BL6/J mouse model of TLR3-induced acute airway inflammation assessed as inhibition of elevated KC gene expression in lung at 10 mg/kg, po pre-treated 1 day before poly(I:C) stimulation followed by compound re-dosing at 10 mg/kg, po before another poly(I:C) stimulation and measured after 1 day post last poly(I:C) stimulation; assay type: functional, organism-based
# Summary of the method: (§2)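 Male C57BL/6J mice, 12 weeks old, 5 per group, dosed 10 mg/kg one day before challenge and again immediately before intranasal poly(I:C) (300 μg in 50 μL PBS). Controls were vehicle alone and poly(I:C) alone. Lungs were taken 1 day later. Gene expression in lung tissue was measured by qRT-PCR, normalized to PPIA.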
# Mus musculus [4] = assay: (§3) Antiinflammatory activity in C57BL6/J mouse model of TLR3-induced acute airway inflammation assessed as inhibition of elevated IL-6 levels in BALF at 10 mg/kg, ip pre-treated 1 day before poly(I:C) stimulation followed by compound re-dosing at 10 mg/kg, ip before another poly(I:C) stimulation and measured after 1 day post last poly(I:C) stimulation by cytokine Bio-Plex assay; assay type: functional, organism-based
# Summary of the method: (§4)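 Male C57BL/6J mice, 12 weeks old, 5 per group, dosed 10 mg/kg the day before and again immediately before intranasal poly(I:C) (300 μg in 50 μL PBS). BALF was collected 1 day later by two 1 mL PBS lavages and centrifuged at 800 × g for 5 min at 4 °C. Supernatant cytokines were measured by multiplex bead immunoassay against recombinant standards in triplicate.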
# [5] = biological target: T1, Bromodomain-containing protein 4; assay: Inhibition of BRD4 in poly(I:C)-stimulated human SAECs TLR3-inducible IL-6 gene expression pre-incubated for 24 hrs before poly(I:C) stimulation for 4 hrs by qRT-PCR analysis
# Mus musculus [6] = assay: as §3, with “RANTES” for “IL-6”, “po” for “ip”; assay type: functional, organism-based; summary of the method: as §4
# [7] = AUC (0 to t) in Sprague-Dawley rat at 10 mg/kg, iv measured after 2 to 26 hrs; assay type: ADME, organism-based; settings: in vivo
# [8] = Cmax in Sprague-Dawley rat at 20 mg/kg, po measured after 2 to 26 hrs; assay type: ADME, organism-based; design: dose 20 mg/kg, route oral; settings: in vivo
# [9] = Total clearance in Sprague-Dawley rat at 10 mg/kg, iv measured after 2 to 26 hrs; assay type: ADME, organism-based; settings: in vivo
# Summary of the method: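 Male Sprague-Dawley rats received a single dose either intravenously (10 mg/kg) or orally. Plasma concentration–time curves were followed after each route. Total clearance (CL) came from the i.v. arm, and oral bioavailability (F) was derived by comparing the p.o. and i.v. profiles.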
# Mus musculus [10] = assay: as §1, with “mg/kg, ip” for “mg/kg, po”; assay type: functional, organism-based; summary of the method: as §2
# CYP2C8 = biological target: T2, CYP2C8 (Homo sapiens, UniProt P10632); assay: Inhibition of CYP2C8 (unknown origin) at 10 uM relative to control; assay type: ADME
# T2 sequence (P10632 whole entry): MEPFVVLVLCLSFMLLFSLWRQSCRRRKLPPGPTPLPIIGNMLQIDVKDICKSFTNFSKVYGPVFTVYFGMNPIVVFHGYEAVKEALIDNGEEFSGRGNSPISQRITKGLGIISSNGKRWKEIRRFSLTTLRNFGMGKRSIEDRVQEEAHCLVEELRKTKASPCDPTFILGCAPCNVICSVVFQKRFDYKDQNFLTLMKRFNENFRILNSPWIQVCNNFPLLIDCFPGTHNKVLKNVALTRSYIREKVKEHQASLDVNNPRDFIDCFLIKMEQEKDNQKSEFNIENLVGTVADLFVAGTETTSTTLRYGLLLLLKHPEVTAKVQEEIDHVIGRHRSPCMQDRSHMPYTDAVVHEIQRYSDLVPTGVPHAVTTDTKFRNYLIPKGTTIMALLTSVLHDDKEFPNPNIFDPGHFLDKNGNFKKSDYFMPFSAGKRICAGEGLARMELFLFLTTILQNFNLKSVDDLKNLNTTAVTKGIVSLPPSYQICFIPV
# CYP2C9 = CYP2C9 (Homo sapiens, UniProt P11712); assay: Inhibition of CYP2C9 (unknown origin) at 10 uM relative to control; assay type: ADME
# CYP2C9, sequence (P11712 whole entry): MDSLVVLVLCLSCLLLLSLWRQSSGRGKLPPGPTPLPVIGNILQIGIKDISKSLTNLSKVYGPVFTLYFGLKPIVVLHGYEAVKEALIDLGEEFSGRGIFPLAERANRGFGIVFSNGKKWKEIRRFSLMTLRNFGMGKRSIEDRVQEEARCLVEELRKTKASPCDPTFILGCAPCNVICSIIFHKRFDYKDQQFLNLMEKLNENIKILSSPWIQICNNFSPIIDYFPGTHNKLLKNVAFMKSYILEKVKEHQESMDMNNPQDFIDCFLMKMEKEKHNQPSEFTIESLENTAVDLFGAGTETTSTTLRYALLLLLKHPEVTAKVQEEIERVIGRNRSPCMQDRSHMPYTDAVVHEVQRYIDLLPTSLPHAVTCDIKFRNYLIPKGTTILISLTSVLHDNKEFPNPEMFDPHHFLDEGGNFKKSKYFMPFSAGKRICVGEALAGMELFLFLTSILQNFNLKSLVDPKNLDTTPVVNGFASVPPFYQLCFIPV
# CYP2C19 = CYP2C19 (Homo sapiens, UniProt P33261); assay: Inhibition of CYP2C19 (unknown origin) at 10 uM relative to control; assay type: ADME
# CYP2C19, sequence (P33261 whole entry): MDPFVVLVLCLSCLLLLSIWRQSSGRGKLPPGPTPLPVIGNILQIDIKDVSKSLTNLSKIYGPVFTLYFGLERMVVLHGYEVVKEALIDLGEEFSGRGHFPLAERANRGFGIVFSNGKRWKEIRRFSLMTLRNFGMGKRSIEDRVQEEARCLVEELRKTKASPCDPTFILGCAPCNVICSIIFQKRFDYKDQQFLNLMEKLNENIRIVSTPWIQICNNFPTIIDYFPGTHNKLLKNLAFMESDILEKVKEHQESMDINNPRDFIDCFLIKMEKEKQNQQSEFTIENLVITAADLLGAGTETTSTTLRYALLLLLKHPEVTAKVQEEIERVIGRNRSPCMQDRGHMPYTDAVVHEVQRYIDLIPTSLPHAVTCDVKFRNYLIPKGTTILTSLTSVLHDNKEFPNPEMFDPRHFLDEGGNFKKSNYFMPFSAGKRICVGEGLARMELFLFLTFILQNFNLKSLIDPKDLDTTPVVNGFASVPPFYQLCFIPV
# CYP2B6 = biological target: T3, CYP2B6 (Homo sapiens, UniProt P20813); assay: Inhibition of CYP2B6 (unknown origin) at 10 uM relative to control; assay type: ADME
# T3 sequence (P20813 whole entry): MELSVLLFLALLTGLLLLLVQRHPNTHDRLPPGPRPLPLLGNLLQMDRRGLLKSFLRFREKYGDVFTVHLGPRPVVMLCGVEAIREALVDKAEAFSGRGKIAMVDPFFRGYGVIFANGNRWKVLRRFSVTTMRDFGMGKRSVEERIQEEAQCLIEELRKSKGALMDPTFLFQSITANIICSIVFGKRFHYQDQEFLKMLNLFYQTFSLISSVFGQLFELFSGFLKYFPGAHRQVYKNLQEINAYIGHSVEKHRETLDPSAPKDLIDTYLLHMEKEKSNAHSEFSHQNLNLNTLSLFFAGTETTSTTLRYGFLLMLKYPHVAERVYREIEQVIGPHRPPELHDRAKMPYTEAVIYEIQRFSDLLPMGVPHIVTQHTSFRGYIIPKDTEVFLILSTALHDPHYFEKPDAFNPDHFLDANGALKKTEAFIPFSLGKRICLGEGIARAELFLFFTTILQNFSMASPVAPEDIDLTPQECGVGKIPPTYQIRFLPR
# CYP1A2 = biological target: T4, CYP1A2 (Homo sapiens, UniProt P05177); assay: Inhibition of CYP1A2 (unknown origin) at 10 uM relative to control; assay type: ADME
# T4 sequence (P05177 whole entry): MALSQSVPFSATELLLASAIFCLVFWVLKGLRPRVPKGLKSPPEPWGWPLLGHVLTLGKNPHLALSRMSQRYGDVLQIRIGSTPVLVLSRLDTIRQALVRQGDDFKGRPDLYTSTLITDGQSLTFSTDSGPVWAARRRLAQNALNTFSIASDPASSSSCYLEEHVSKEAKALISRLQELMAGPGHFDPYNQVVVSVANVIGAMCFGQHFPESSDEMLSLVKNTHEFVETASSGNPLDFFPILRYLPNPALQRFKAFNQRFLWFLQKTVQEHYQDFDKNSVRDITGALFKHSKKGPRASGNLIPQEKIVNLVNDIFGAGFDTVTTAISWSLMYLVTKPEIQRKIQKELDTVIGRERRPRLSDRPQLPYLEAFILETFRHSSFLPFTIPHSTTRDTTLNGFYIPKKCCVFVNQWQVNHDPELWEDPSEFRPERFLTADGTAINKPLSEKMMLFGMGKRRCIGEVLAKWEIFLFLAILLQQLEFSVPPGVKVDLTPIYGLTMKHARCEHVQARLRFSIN
# CYP3A4 = CYP3A4 (Homo sapiens, UniProt P08684); assay: Inhibition of CYP3A4 (unknown origin) at 10 uM using midazolam substrate relative to control; assay type: ADME; settings: probe midazolam
# CYP3A4, sequence (P08684 whole entry): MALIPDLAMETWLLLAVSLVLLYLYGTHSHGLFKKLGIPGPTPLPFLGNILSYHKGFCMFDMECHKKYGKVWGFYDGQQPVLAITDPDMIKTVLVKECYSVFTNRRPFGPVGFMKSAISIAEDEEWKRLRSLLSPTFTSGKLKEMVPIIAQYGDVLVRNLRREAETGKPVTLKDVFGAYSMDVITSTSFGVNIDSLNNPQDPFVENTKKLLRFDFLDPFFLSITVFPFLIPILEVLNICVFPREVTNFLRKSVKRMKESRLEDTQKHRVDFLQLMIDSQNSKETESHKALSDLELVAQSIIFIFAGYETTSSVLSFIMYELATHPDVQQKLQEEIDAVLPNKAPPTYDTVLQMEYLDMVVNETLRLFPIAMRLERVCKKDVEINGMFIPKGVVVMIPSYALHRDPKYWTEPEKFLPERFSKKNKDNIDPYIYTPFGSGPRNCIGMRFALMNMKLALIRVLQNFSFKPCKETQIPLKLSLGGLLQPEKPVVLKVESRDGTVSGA
# Summary of the method: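 The CYP3A4 assay was run with midazolam or with testosterone as substrate.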
IC50 [1] [µM],Cmax [2] [µg/mL],IC50 [5] [µM],AUC(0-t) [7] [µg·h/mL],Cmax [8] [µg/mL],clearance [9] [L/h/kg],inhibition at 10 µM (CYP2C8) [%],inhibition at 10 µM (CYP2C9) [%],inhibition at 10 µM (CYP2C19) [%],inhibition at 10 µM (CYP2B6) [%],inhibition at 10 µM (CYP1A2) [%],inhibition at 10 µM (CYP3A4) [%],Compound,inhibition (Mus musculus [3]),inhibition (Mus musculus [4]),inhibition (Mus musculus [6]),inhibition (Mus musculus [10])
0.684,2.86,1.1,6.76,0.575,1.48,–,–,–,–,–,–,COc1cc(OC)c2c(=O)cc(-c3cc(C)c(OC[C@H](O)CN4CCCCC4)c(C)c3)oc2c1,Active,Active,Active,Active
–,2.09,–,7.03,0.606,1.48,17,1.9,1.7,27,0,9.5,COc1cc(OC)c2c(=O)cc(-c3cc(C)c(OC[C@H](O)CN4CCN(C)CC4)c(C)c3)oc2c1,Active,Active,Active,Active
